Measured values pooled from the literature.
Protocols differ between the studies behind these lines.
Target: Phosphorylase b kinase gamma catalytic chain, liver/testis isoform (PHKG2, Homo sapiens, UniProt P15735)
One construct used (P15735 1-406): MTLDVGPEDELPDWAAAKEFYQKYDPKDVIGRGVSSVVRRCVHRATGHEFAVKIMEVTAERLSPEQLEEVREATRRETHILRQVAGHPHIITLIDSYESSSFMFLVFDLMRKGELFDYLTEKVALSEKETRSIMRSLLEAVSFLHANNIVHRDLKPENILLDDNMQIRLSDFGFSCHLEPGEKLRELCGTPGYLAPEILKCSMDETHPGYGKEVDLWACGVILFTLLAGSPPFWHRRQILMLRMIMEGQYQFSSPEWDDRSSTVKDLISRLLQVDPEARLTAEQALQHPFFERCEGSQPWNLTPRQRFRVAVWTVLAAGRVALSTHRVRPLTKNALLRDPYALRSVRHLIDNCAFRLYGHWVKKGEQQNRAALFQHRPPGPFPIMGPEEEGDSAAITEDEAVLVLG

Compound | observed | method | tested at | remaining binding [%]
O=C(Nc1ccc(Oc2ccc(F)cc2)cc1)N1CCc2ncccc2[C@H]1c1ccc(F)cc1 | cell-free assay | competition with immobilised ligand | 1 µM | 100
O=C(NCCCN1CCOCC1)c1ccc(Nc2ncc(Cl)c(-c3ccc(Cl)s3)n2)cc1 | binding | competition with immobilised ligand | 1 µM | 60
CCS(=O)(=O)c1cc2cc(C[C@@](O)(CC(C)(C)c3ccc(F)cc3C(N)=O)C(F)(F)F)[nH]c2cn1 | cell-free assay | competition with immobilised ligand | 1 µM | 100
O=C(NCC1CCOCC1)c1n[nH]cc1NC(=O)c1c(F)cccc1F | binding | competition with immobilised ligand | 1 µM | 96
c1cncc(-c2cccc(Nc3nccc(NC4CCCCC4)n3)c2)c1 | binding | competition with immobilised ligand | 10 µM | 71
COc1ncc2cc3ccccc3nc2c1C#N | cell-free assay | competition with immobilised ligand | 5 µM | 100
Cc1cnc(Nc2ccc(C(=O)N3CCC(N4CCCC4)CC3)cc2)nc1-c1cc2ccccc2s1 | binding | competition with immobilised ligand | 1 µM | 51
COc1ccnn2ncc(-c3ccnc(N(C)C)n3)c12 | binding |  | 1 µM | 82
Cc1c[nH]c2nccc(Oc3c(F)cc(Nc4cc(Cl)nc(N)n4)cc3F)c12 | cell-free assay | competition with immobilised ligand | 0.1 µM | 89
N[C@@H]1CCN(c2nccc(-c3cnn4ncccc34)n2)C1 | binding |  | 1 µM | 84
O=C(NCCCC1CCCCC1)c1ccc(CNC(=O)c2cnn(-c3ccccc3)c2C(F)(F)F)cc1 | cell-free assay | competition with immobilised ligand | 0.1 µM | 100
C=CC(=O)N1CCC(C(=O)NCC(=O)N2CCN(c3nc(-c4cnc(N)nc4C(F)F)nc(N4CCOCC4)n3)CC2)CC1 | binding | competition with immobilised ligand | 1 µM | 89
C[C@@H]1CN(c2cc(-c3n[nH]c4ccc(OC5(C)CC5)cc34)ncn2)C[C@H](C)O1 | cell-free assay | competition with immobilised ligand | 0.1 µM | 91
CN(CCCC(F)(F)F)c1nccc(-c2cnn3ncccc23)n1 | binding |  | 1 µM | 100
CCN1CCN(Cc2ccc(C(=O)Nc3ccc(C)c(Oc4ccc5c(c4)CC(=O)N5)c3)cc2C(F)(F)F)CC1 | binding | competition with immobilised ligand | 1 µM | 100
CN(c1nccc(-c2cnn3ncccc23)n1)C1CC1 | binding |  | 1 µM | 81
COc1cnc(Nc2cccc(S(N)(=O)=O)c2)nc1N1CCN(c2ccccc2)CC1 | binding | competition with immobilised ligand | 1 µM | 82
C[C@H]1CCN(c2nccc(-c3cnn4ncccc34)n2)C1 | binding |  | 1 µM | 79
O=C(c1ccc(Nc2ncc(Cl)c(-c3cc4ccccc4s3)n2)cc1)N1CCC(N2CCCC2)CC1 | binding | competition with immobilised ligand | 1 µM | 74
C[C@H](c1cccc(C#N)c1)n1cc(Cl)cc(C(N)=O)c1=N | cell-free assay | competition with immobilised ligand | 1 µM | 100
CN(C)c1nccc(-c2cnc3ncccn23)n1 | binding |  | 1 µM | 89
